Data: ChEMBL document CHEMBL1121490, “10-Piperazinyl-4H-theino[3,2-b][1,5]- and -[3,4-b][1,5]benzodiazepines as potential neuroleptics” (J Med Chem, 1980)

Key:
Mus musculus [1] = experiment: Hypothermia in mice after perorla administration; type: functional
In short: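 Groups of three CFW mice were dosed orally. Rectal temperature was taken 15 min, 2.5 h and 5 h after dosing. Mean changes from each group's mean initial temperature were summed as a "temperature index". ED_min is the minimum dose (mg/kg) giving an index at least 5 lower than the control group.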

[2] = (§1) Lethal dose in mice after perorla administration; type: toxicity, organism-based; details: mouse, in vivo, po
In short: (§2)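 CFW albino mice (19–21 g), groups of three, given oral doses up to 800 mg/kg as solution or suspension. Mortality and gross behavioural changes observed over 48 h; LD50 approximated from the outcome.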

Rattus norvegicus [3] = experiment: compound was evaluated for its ability to produce catalepsy activity in rats; Dose administered perorally is 50 mg/kg; type: functional; details: route oral
In short: (§3)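 Groups of eight Lilly Wistar rats (180–190 g) were dosed orally and checked at 0.5, 1, 1.5, 2, 3, 4 and 5 h. Front paws were placed on a 1.5-cm rod 7 cm above the table, and posture was timed up to 20 min. Release within 10 s counted as noncataleptic. Each rat was scored 0–5 by hold time. Maximum scores per animal were summed, giving a group maximum of 40.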

Rattus norvegicus [4] = experiment: Compound was evaluated for its ability to block conditioned avoidance response (CAR) in rats; Dose administered perorally is 40 mg/kg; no significant block 0-25%; type: functional; details: route oral
Rattus norvegicus [5] = experiment: Compound was evaluated for its ability to block conditioned avoidance response (CAR) in rats; Dose administered perorally is 50 mg/kg; 31-50% block; type: functional; details: route oral
Rattus norvegicus [6] = experiment: Compound was evaluated for its ability to block conditioned avoidance response (CAR) in rats; Dose administered perorally is 50 mg/kg; no significant block 0-25%; type: functional; details: route oral
Rattus norvegicus [7] = experiment: compound was evaluated for its ability to produce catalepsy activity in rats; Dose administered perorally is 100 mg/kg; type: functional; details: route oral; in short: as §3
Mus musculus [8] = experiment: as §1; type: toxicity, organism-based; details: in vivo, po; in short: as §2
Rattus norvegicus [9] = experiment: Compound was evaluated for its ability to block conditioned avoidance response (CAR) in rats; Dose administered perorally is 25 mg/kg; 76-99% block; type: functional; details: route oral
Rattus norvegicus [10] = experiment: compound was evaluated for its ability to produce catalepsy activity in rats; Dose administered perorally is 25 mg/kg; type: functional; details: route oral; in short: as §3
Rattus norvegicus [11] = experiment: Compound was evaluated for its ability to block conditioned avoidance response (CAR) in rats; Dose administered perorally is 5 mg/kg; no significant block 0-25%; type: functional; details: route oral
Rattus norvegicus [12] = experiment: Compound was evaluated for its ability to block conditioned avoidance response (CAR) in rats; Dose administered perorally is 25 mg/kg; 31-50% block; type: functional; details: route oral
Rattus norvegicus [13] = experiment: Compound was evaluated for its ability to block conditioned avoidance response (CAR) in rats; Dose administered perorally is 50 mg/kg; 26-30% block; type: functional; details: route oral
Rattus norvegicus [14] = experiment: Compound was evaluated for its ability to produce catalepsy activity in rats; Dose administered perorally is 50 mg/kg; no significant effect (group score 0-3); type: functional; details: route oral; in short: as §3
Rattus norvegicus [15] = experiment: Compound was evaluated for its ability to block conditioned avoidance response (CAR) in rats; Dose administered perorally is 25 mg/kg;n o significant block 0-25%; type: functional; details: route oral
Rattus norvegicus [16] = experiment: Compound was evaluated for its ability to block conditioned avoidance response (CAR) in rats; Dose administered perorally is 20 mg/kg; 51-75% block; type: functional; details: route oral
In short: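 Lilly Wistar rats (120–130 g) trained in a shuttle box to cross on a 5-s buzzer; failure to respond within 1 s of its end gave a mild shock. Only high responders used. Groups of five dosed orally 1 h 50 min before test; 10-min habituation, then 20-min session. Blockade = shocks received as % of stimuli presented.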

Rattus norvegicus [17] = experiment: compound was evaluated for its ability to produce catalepsy activity in rats; Dose administered perorally is 20 mg/kg; type: functional; details: route oral; in short: as §3
Rattus norvegicus [18] = experiment: Compound was evaluated for its ability to block conditioned avoidance response (CAR) in rats; Dose administered perorally is 25 mg/kg; 51-75% block; type: functional; details: route oral
Rattus norvegicus [19] = species: Rattus norvegicus; experiment: compound was evaluated for its ability to produce catalepsy activity in rats; type: functional; in short: as §3
Rattus norvegicus [20] = experiment: Compound was evaluated for its ability to block conditioned avoidance response (CAR) in rats; Dose administered perorally is 12.5 mg/kg; 51-75% block; type: functional; details: route oral
Rattus norvegicus [21] = experiment: Compound was evaluated for its ability to block conditioned avoidance response (CAR) in rats; Dose administered perorally is 40 mg/kg; 51-75% block; type: functional; details: route oral
Rattus norvegicus [22] = experiment: Compound was evaluated for its ability to block conditioned avoidance response (CAR) in rats; Dose administered perorally is 10 mg/kg; no significant block 0-25%; type: functional; details: route oral
Rattus norvegicus [23] = experiment: Compound was evaluated for its ability to block conditioned avoidance response (CAR) in rats; Dose administered perorally is 10; 51-75% block; type: functional
Rattus norvegicus [24] = experiment: Compound was evaluated for its ability to block conditioned avoidance response (CAR) in rats; Dose administered perorally is 10 mg/kg; 51-75% block; type: functional; details: route oral
Rattus norvegicus [25] = species: Rattus norvegicus; experiment: compound was evaluated for its ability to produce catalepsy activity in rats.; type: functional
In short: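 Groups of eight Lilly Wistar rats (180–190 g) dosed orally, front paws placed on 1.5-cm rod 7 cm above table at 0.5, 1, 1.5, 2, 3, 4, 5 h. Time held recorded up to 20 min, scored 0–5 (<10 s = 0 up to >20 min = 5). Maximum score per animal summed; group maximum 40.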

Rattus norvegicus [26] = experiment: Compound was evaluated for its ability to block conditioned avoidance response (CAR) in rats; Dose administered perorally is 50 mg/kg; 51-75% block; type: functional; details: route oral
Rattus norvegicus [27] = experiment: compound was evaluated for its ability to produce catalepsy activity in rats; Dose administered perorally is 2.5 mg/kg; type: functional; details: route oral; in short: as §3
Rattus norvegicus [28] = experiment: Compound was evaluated for its ability to block conditioned avoidance response (CAR) in rats; Dose administered perorally is 2.5 mg/kg; 31-50% block; type: functional; details: route oral

SMILES	EDmin (Mus musculus [1]) [mg/kg]	LD50 [2] [mg/kg]	Activity (Rattus norvegicus [3])	further results
OCCCN1CCN(C2=Nc3cc(F)ccc3Nc3ccsc32)CC1	200	> 400	0	Activity (Rattus norvegicus [4]): 0
Fc1ccc2c(c1)N=C(N1CCNCC1)c1sccc1N2	50	400	1	Activity (Rattus norvegicus [5]): 2
Cc1scc2c1Nc1ccccc1N=C2N1CCN(C)CC1	>100	200		Activity (Rattus norvegicus [6]): 0; Activity (Rattus norvegicus [7]): 0
c1ccc2c(c1)N=C(N1CCNCC1)c1cscc1N2	50	> 400	1	Activity (Rattus norvegicus [6]): 0
CN1CCN(C2=Nc3ccccc3Nc3cscc32)CC1	25	150		LD50 (Mus musculus [8]): 150 mg/kg; Activity (Rattus norvegicus [9]): 4; Activity (Rattus norvegicus [10]): 1
CN1CCN(C2=NC3=CSCC3=Nc3ccccc32)CC1	50	50		Activity (Rattus norvegicus [11]): 0
CSc1ccc2c(c1)N=C(N1CCN(C)CC1)c1cscc1N2	25	400		Activity (Rattus norvegicus [12]): 2
c1ccc2c(c1)N=C(N1CCNCC1)c1sccc1N2	50	400		Activity (Rattus norvegicus [13]): 1; Activity (Rattus norvegicus [14]): 0
Cc1scc2c1C(N1CCN(C)CC1)=Nc1ccccc1N2	50	> 400		Activity (Rattus norvegicus [15]): 0
Fc1ccc2c(c1)N=C(N1CCNCC1)c1cscc1N2	100	600	0	Activity (Rattus norvegicus [6]): 0
CN1CCN(C2=Nc3ccccc3N(C)c3cscc32)CC1	25	150	0	Activity (Rattus norvegicus [5]): 2
Fc1ccc2c(c1)N=C(N1CCN(Cc3ccccc3)CC1)c1sccc1N2	100	> 400		Activity (Rattus norvegicus [6]): 0
CN1CCN(C2=Nc3cc(F)ccc3Nc3ccsc32)CC1	12.5	> 25		Activity (Rattus norvegicus [16]): 3; Activity (Rattus norvegicus [17]): 2
O=CN1CCN(C2=Nc3ccccc3N(C=O)c3cscc32)CC1	200	400		Activity (Rattus norvegicus [6]): 0
Clc1cc2c(cc1Cl)Nc1cscc1C(N1CCNCC1)=N2	200	> 800	0	Activity (Rattus norvegicus [6]): 0
Clc1ccc2c(c1)N=C(N1CCNCC1)c1cscc1N2	25	> 400	0	Activity (Rattus norvegicus [6]): 0
CCOC(=O)N1CCN(C2=Nc3cc(F)ccc3Nc3ccsc32)CC1	>800	> 800		Activity (Rattus norvegicus [13]): 1

SMILES	EDmin (Mus musculus [1]) [mg/kg]	LD50 [2] [mg/kg]	Activity (Rattus norvegicus [3])	further results
COc1ccc2c(c1)N=C(N1CCN(C)CC1)c1cscc1N2	50	200	1	Activity (Rattus norvegicus [13]): 1
CN1CCN(C2=Nc3ccc(C(F)(F)F)cc3Nc3cscc32)CC1	100	600	0	Activity (Rattus norvegicus [6]): 0
CN1CCN(C2=Nc3ccccc3Nc3ccsc32)CC1	25	100		Activity (Rattus norvegicus [10]): 2; Activity (Rattus norvegicus [18]): 3
CN1CCN(C2=Nc3cc(Cl)ccc3Nc3ccsc32)CC1	6.25	50		Activity (Rattus norvegicus [19]): 2; Activity (Rattus norvegicus [20]): 3
CN1CCN(C2=Nc3cc(C(F)(F)F)ccc3Nc3cscc32)CC1	50	> 200		Activity (Rattus norvegicus [21]): 3
OCCN1CCN(C2=Nc3cc(F)ccc3Nc3ccsc32)CC1	25	> 400	0	Activity (Rattus norvegicus [5]): 2
c1ccc(CN2CCN(C3=Nc4ccccc4Nc4ccsc43)CC2)cc1	200	> 400		Activity (Rattus norvegicus [6]): 0
OCCCN1CCN(C2=Nc3ccccc3Nc3cscc32)CC1	>400	> 400		Activity (Rattus norvegicus [13]): 1
Cc1cc2c(s1)C(N1CCN(C)CC1)=Nc1cc(F)ccc1N2	12.5	150		Activity (Rattus norvegicus [22]): 0
c1ccc(CN2CCN(C3=Nc4ccccc4Nc4cscc43)CC2)cc1	800	800		Activity (Rattus norvegicus [6]): 0
CN1CCN(c2cccc3c2N=C2SC=CC2N=C3)CC1 (stereo not given)	>50	> 50		
CN1CCN(C2=Nc3cc(Cl)ccc3Nc3cscc32)CC1	3	75		Activity (Rattus norvegicus [23]): 3; Activity (Rattus norvegicus [19]): 1
CN(C)CCCN1c2ccccc2Sc2ccc(Cl)cc21 [CHLORPROMAZINE]	6.25			Activity (Rattus norvegicus [19]): 1; Activity (Rattus norvegicus [24]): 3
CN1CCN(C2=Nc3cc(Cl)ccc3Nc3ccccc32)CC1 [CLOZAPINE]	50			Activity (Rattus norvegicus [25]): 2; Activity (Rattus norvegicus [16]): 3
OCCN1CCN(CC/C=C2\c3ccccc3Sc3ccc(C(F)(F)F)cc32)CC1 [E-FLUPENTIXOL]	>400	> 400	0	Activity (Rattus norvegicus [13]): 1
CSc1ccc2c(c1)N(CCC1CCCCN1C)c1ccccc1S2 (stereo not given) [THIORIDAZINE]	25			Activity (Rattus norvegicus [10]): 1; Activity (Rattus norvegicus [26]): 3
OCCN1CCN(CC/C=C2/c3ccccc3Sc3ccc(C(F)(F)F)cc32)CC1 [Z-FLUPENTIXOL]	3			Activity (Rattus norvegicus [27]): 4; Activity (Rattus norvegicus [28]): 2
